A selection: hits, their analogues and other compounds. The true share with any hit is near 3.8%.
MPTP inh: mitochondrial permeability transition pore inhibitors, primary screen, biochemical, isolated mouse mitochondria, absorbance; inhibition, % at 10 µM; Ca2+ swelling absorbance, 30 min; AID 602449, 2012; actives 1.4% (n = 360,000);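 active = inhibition of 50% or more, scaled per plate between neutral and stimulator controls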;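 also: 0% = DMSO wells given calcium and 100% = 1 mM EGTA wells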
V-ATPase pHluor: regulators of yeast V-ATPase proton pumping, primary screen, pHLuorin cytosolic pH fluorescence | S. cerevisiae | response, % at 10 µM | actives 0.37% (n = 350,000) | AID 504577, 2011; in the data active = response mostly above about 7.3%, no sharp cut-off; inactive = mostly below about 5.4%; also: actives read high
Beta2AR agonist: beta2AR agonists driving receptor internalization, primary screen, cell-based, FAP fluorogen, flow cytometry | Beta-2 adrenergic receptor (Homo sapiens), P07550 | Am2.2-beta2AR cells | response, % (no concentration beside the values) | actives 0.43% (n = 340,000);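 active = response above a set limit, near 3 SD of response in nonfluorescent compounds, cut at about 42% in these data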
Target sequence (P07550 whole entry, looked up): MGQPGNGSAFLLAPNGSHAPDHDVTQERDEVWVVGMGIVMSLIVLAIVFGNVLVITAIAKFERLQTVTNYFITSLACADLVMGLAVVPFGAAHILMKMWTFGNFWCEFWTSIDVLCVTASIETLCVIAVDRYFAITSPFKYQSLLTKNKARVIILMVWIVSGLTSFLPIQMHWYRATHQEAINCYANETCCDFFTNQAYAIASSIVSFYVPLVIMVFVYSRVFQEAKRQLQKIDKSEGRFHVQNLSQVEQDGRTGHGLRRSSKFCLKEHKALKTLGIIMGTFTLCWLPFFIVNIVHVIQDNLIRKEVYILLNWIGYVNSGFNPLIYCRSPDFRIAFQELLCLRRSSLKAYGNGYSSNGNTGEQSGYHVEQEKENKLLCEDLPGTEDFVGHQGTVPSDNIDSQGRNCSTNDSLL
Granule exo inh: LAMP-1 surface exposure blockers, TALL-104 cells – cell-based, flow cytometry, MLPCN library, primary screen; TALL-104 LAMP-1 surface exposure; cells stimulated with thapsigargin and PMA; inhibition, % at 10 µM; actives 0.66% (n = 360,000); AID 651702, 2012;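 active = inhibition above about 55%, limit read from the data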
T cell HTS: modulators of CD8 T cell-vesicle binding, primary screen, mouse 2C CD8+ T cells, flow cytometry; 2C CD8+ T cell-vesicle binding; stronger effect = lower value; response (vesicle binding), % at 7 µM; actives 0.068% (n = 330,000); AID 2052, 2009;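 active = response, share of CD8 T cells binding vesicles, and their 90th percentile fluorescence all below set limits, cut at about 80% in these data, passing the limit was not always enough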;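 also: values below 100% mean blocked vesicle binding to the CD8+ T cells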
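System: murine 2C transgenic CD8+ T lymphocytes; also added: QL9-loaded Drosophila micro-vesicles; times: binding 1.5 h at 37 °C; measured by: flow cytometry, PE anti-B7-1 (FL2) versus Alexa647 anti-CD8 (FL8), PFA-fixed; control set: Peptide-free naked vesicles (low) and QL9 vesicles with 0.7% DMSO vehicle (high)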
rCAG RNA binder: binders of r(CAG) RNA repeats, primary screen, biochemical, fluorescence; r(CAG) RNA repeat, TO-PRO-1 dye displacement fluorescence; inhibition, % at 3 µM; AID 651821, 2012; actives 1.3% (n = 370,000);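 active = inhibition above the plate cutoff, the mean of all test compounds on that plate plus 3 SD, cut at about 35% in these data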;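 also: 0% = DMSO alone and 100% = 100 µM mitoxantrone as full dye displacement; higher means more dye released from RNA so lower well fluorescence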
rCAG bind conf: small molecules binding CAG repeat RNA – biochemical, fluorescence, confirmation | inhibition, % at 3 µM | shares compounds with rCAG RNA binder | r(CAG) RNA repeat, TO-PRO-1 dye displacement fluorescence | AID 652065, 2013 | actives 70% (n = 4,300);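 active = inhibition above a per-plate cutoff, the mean inhibition of sample wells plus 3 SD, cut at about 35% in these data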;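 also: loss of TO-PRO-1 fluorescence as compound displaces dye from 1x1 AA loop RNA; 0% = DMSO only wells and 100% = 100 µM mitoxantrone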
dCAG dye counter: displacement of TO-PRO-1 from CAG DNA duplex, counter-screen for rCAG RNA repeat binder project, biochemical, fluorescence, TO-PRO-1 dye, d(CAG) DNA oligo; shares compounds with rCAG RNA binder; d(CAG) DNA oligo TO-PRO-1 dye displacement; inhibition, % at 3 µM; actives 94% (n = 4,300); AID 652068, 2013;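 active = inhibition above its plate's cutoff, the mean test-well inhibition plus 3 SD, cut at about 4.8% in these data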;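 also: 0% = DNA dye mix with DMSO and 100% = 100 µM mitoxantrone; hits displace the dye from DNA and so lower well fluorescence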
dCAG dye DR: inhibitors of DNA CAG/GTC TO-PRO-1 complex, dose response, counter-screen for rCAG RNA repeat binder project, biochemical, fluorescence, TO-PRO-1 dye; shares compounds with rCAG RNA binder; DNA CAG/GTC duplex TO-PRO-1 dye displacement fluorescence; IC50, µM; actives 20% (n = 250); in the data active = IC50 below about 10 µM
Numbers without * were called inactive; i = inactive; x = not tested or not shown.

SMILES	MPTP inh	V-ATPase pHluor	Beta2AR agonist	Granule exo inh	T cell HTS	rCAG RNA binder	rCAG bind conf	dCAG dye counter	others
CC(N=Cc1cc([N+](=O)[O-])ccc1O)c1ccccc1 (stereo not drawn)	42.9	-4.9	-4.7	0.1	126.9	3.0	x	x
Cc1c(CC(=O)O)c(=O)oc2cc(OCc3ccc(F)cc3F)ccc12	-1.3	0.6	9.2	-3.0	274.5	14.3	x	x
CC1CCN(CC(=O)N2CCN(c3ccccc3)CC2)CC1	-0.9	3.5	6.7	-2.5	158.0	-4.1	x	x
Cc1ccc(NC(=O)C2CCN(c3ncccn3)CC2)cc1C	x	x	x	x	x	-2.2	x	x
CN1Cc2nnn(Cc3ccccc3)c2-c2ccccc2S1(=O)=O	x	x	x	x	x	0.7	x	x
CCOC(=O)Cn1cc(CN2CCS(=O)(=O)N(Cc3ccc(Cl)cc3)C(C(=O)OC)C2)nn1 (stereo not drawn)	x	x	x	x	x	5.7	x	x
CCOC(=O)c1nnc(-c2ccc(C)cc2)nc1Sc1ccc(Cl)cc1	0.5	1.1	2.2	-6.0	286.2	2.8	x	x
COc1ccc(NC(=O)CSc2nnc(NC(C)=O)s2)c([N+](=O)[O-])c1	2.4	-6.3	4.4	-1.5	289.6	55.3*	2.2	0.3
CC1(C(=O)NS(=O)(=O)Cc2ccccc2)CCN1C(=O)Cc1ccc(-c2ccccc2)cc1 (stereo not drawn)	-0.6	x	x	3.2	x	57.6*	49.7*	13.8*
COc1ccc(CN(C)CC2CCCN(CCc3ccccc3C)C2)cc1O (stereo not drawn)	1.0	-1.6	10.7	52.6	108.5	-12.5	x	x
O=C(/C=C/c1ccco1)NC(=S)Nc1cccc([N+](=O)[O-])c1	2.8	1.9	-6.2	1.1	317.0	53.7*	33.5	18.4*
O=C(CSc1ccc(Br)c2cccc(Cl)c12)Nc1ccc(S(=O)(=O)Nc2nccs2)cc1	-0.7	-1.7	8.5	-0.9	287.5	76.9*	74.9*	43.2*
CC(C)[C@H](Nc1nc(-c2ccccc2)nc2c1oc1ccccc12)C(=O)O	-0.8	3.0	-4.5	-2.0	529.9	58.0*	42.2*	10.8*
O=C(O)c1cc(-c2ccc3ccccc3n2)nc2ccccc12	0.0	1.0	10.6	-6.0	215.6	1.6	x	x
COc1ccc(/C=N/NC(=O)c2[nH]c3ccc(Br)cc3c2-c2ccccc2)c(C(=O)O)c1OC	0.7	-0.9	-1.4	-3.9	221.5	62.4*	77.2*	42.9*
COc1cc(C)c(C(=O)Oc2cc(C)c(C(=O)O)c(O)c2C)c(O)c1C	36.6	-0.7	2.6	3.4	376.3	86.7*	83.6*	51.7*
S=c1[nH]nc(-c2ccco2)n1/N=C/c1ccc(Cl)c(Cl)c1	-0.2	0.6	-5.4	14.8	255.1	40.9*	40.2*	10.4*
CCn1c(COc2cccc(C)c2)nnc1SCC(=O)CC(=O)Nc1ccccc1OC	1.7	-7.0	9.7	-4.0	674.5	36.9*	10.6	4.6*
COC(=O)c1cc(=O)n(-c2ccc(C(F)(F)F)cc2)[nH]1	4.3	-3.5	7.3	-1.2	539.9	61.0*	5.4	3.2
CCOC(=O)c1c(-c2ccc(C)c(C)c2)csc1NC(=O)C1CC=CCC1C(=O)O (stereo not drawn)	4.5	-0.9	-19.5	0.8	266.2	43.8*	58.1*	18.6*
